Tests used:
[1] = tested on: Cx43-hemichannels in primary bovine corneal endothelial cells (BCECs); details: cited from earlier work
[2] = tested on: Cx43-hemichannels; details: cited from earlier work; for effect on Cx43-hemichannel inhibition by high [Ca2+]i: 1 μM [Ca2+]i
[3] = tested on: Cx43 gap junctions; details: cited from earlier work
[4] = tested on: native HeLa cells, which lack endogenous Cx43 expression; assay: Whole-cell patch clamp recording in native HeLa cells; assay type: cell-based, human; details: peptide 100 μM; voltage steps -30 to +60 mV; Supplementary Fig. 1
In short: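 Whole-cell patch clamp was done on untransfected HeLa cells. The CsCl/EGTA/TEA pipette solution (pH 7.2) was set to 1 µM free Ca2+ and delivered test peptide (100 µM). Steps ran from −30 to +60 mV for 30 s, acquired at 4 kHz and filtered at 1 kHz.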

[5] = tested on: Cx43-hemichannels in HeLa cells overexpressing Cx43; assay: Whole-cell patch clamp recording of unitary Cx43-hemichannel currents; assay type: cell-based, human; details: peptide 100 μM via patch pipette
[6] = tested on: Cx43^M242 hemichannels; assay: ATP release from HeLa cells transiently expressing CT-truncated Cx43^M242; assay type: cell-based, human; details: peptide 100 μM; Fig. 6b
In short: (§1)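 HeLa cells were transiently transfected with the truncated Cx43 construct; empty-vector-transfected cells gave background release. Cells were triggered with 2 µM A23187 while exposed to vehicle or TAT-linked test peptides (100 µM). Extracellular ATP was measured by luciferin–luciferase and normalised to baseline from separate cultures in standard HBSS-HEPES. At least four independent measurements.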

[7] = tested on: Cx43^ΔGap19M242-based hemichannels; assay: ATP release from HeLa cells transiently expressing Cx43^ΔGap19M242; assay type: cell-based, human; details: peptide 100 μM; 2 μM A23187; n = 4; Fig. 7a
In short: as §1

Q: What does the source list for `Cc1ccc2c(c1)C(=O)C1(O)CCN(c3ccccc3)C1=N2` (single isomer, unassigned; (-)) [(−)-blebbistatin]?
A: effect on thrombin-induced inhibition of Cx43-hemichannels in BCECs ([1]; thrombin-treated BCECs): could be alleviated; effect on Cx43-hemichannel inhibition by high [Ca2+]i [2]: prevented the Cx43-hemichannel inhibition by high [Ca^2+]i

Q: Which “effect on Cx43 gap junctions” value [3] does the source give for “YGRKKRRORRRDGANVDMHLKQTFTKKFKYGTFFHGK [TAT-L2]” here?
A: but not Cx43 gap junctions

Q: What about the “effect of TAT-L2 pre-treatment on the active area in BCECs” value ([1]; pre-treatment of BCECs) of the same compound?
A: severely reduced

Q: What about the “effect on opening of Cx43-hemichannels” value [2] of the same compound?
A: inhibited the opening of Cx43-hemichannels

Q: Which “unitary current activity in native HeLa cells at 1 μM [Ca2+]i” value [4] does the source give for SPTAPLSPMSPPG [SH3] here?
A: did not elicit any changes

Q: And the “membrane charge transfer (Qm) summary at 1 μM [Ca2+]i” value ([5]; current traces integrated over time, Fig. 4j)?
A: remove hemichannel inhibition

Q: What about the “effect on hemichannel opening activity at 50 nM [Ca2+]i” value ([5]; voltage steps -30 to +60 mV, 30 s, Fig. 4b, c) of the same compound?
A: did not affect

Q: What about the “effect on inhibition of Cx43-hemichannel currents by 1 μM [Ca2+]i” value ([5]; voltage steps -30 to +60 mV, 30 s, Fig. 4g-i) of the same compound?
A: completely prevented the inhibition

Q: Which “restoration of ATP release of Cx43^M242 hemichannels in response to 2 μM A23187” value [6] does the source give for YGRKKRRQRRRSRPRPDDLFI [TAT-CT9] here?
A: can restore the activity

Q: And the “restoration of the thrombin-reduced active area in BCECs” value ([1]; thrombin-treated BCECs)?
A: could restore the thrombin-reduced active area

Q: And the “effect on Cx43-hemichannel inhibition by high [Ca2+]i” value [2]?
A: prevented the Cx43-hemichannel inhibition by high [Ca^2+]i

Q: And the “restoration of the activity of Cx43^M239-based hemichannels” value ([2]; cell-permeant synthetic peptide)?
A: can be restored

Q: Which “effect of thrombin pre-treatment on the active area in BCECs” value ([1]; pre-treatment of BCECs) does the source give for thrombin here?
A: strongly reduced

Q: For YGRKKRRQRRRSSPTAPLSPMSPPG [TAT-SH3], which “restoration of ATP release of Cx43^M242 hemichannels in response to 2 μM A23187” value [6] is on record?
A: restored the ATP release properties

Q: And the “restoration of ATP release through Cx43^ΔGap19M242-based hemichannels” value [7]?
A: could not be restored

Q: What does the source list for “Gap19: nine amino acid sequence of L2, selective Cx43-hemichannel inhibitor (KQIEIKKFK; UniProt P17302 128-136, looked up, fragment)”?
A: effect on Cx43 gap junctions [3]: not affecting Cx43 gap junctions; effect on opening of Cx43-hemichannels [2]: inhibit the opening of Cx43-hemichannels
